# Experimental data: ChEMBL document CHEMBL4725242, “Discovery of GS-9688 (Selgantolimod) as a Potent and Selective Oral Toll-Like Receptor 8 Agonist for the Treatment of Chronic Hepatitis B” (J Med Chem, 2020)
# Test system: not listed separately
# Test: Apparent permeability across basolateral to apical side in human Caco2 cells measured after 1 to 2 hrs by LC-MS/MS analysis
# Details: Caco-2
row,SMILES,Papp B→A
1,CCCC[C@](C)(CO)Nc1nc(N)nc2cccnc12,29 ×10⁻⁶ cm/s
2,CCCC[C@](C)(CO)Nc1nc(N)nc2cc(C)cnc12,29 ×10⁻⁶ cm/s
3,CCCC[C@@](C)(CO)Nc1nc(N)nc2cccnc12,31 ×10⁻⁶ cm/s

# Test system: not listed separately
# Test: Apparent permeability across apical to basolateral side in human Caco2 cells measured after 1 to 2 hrs by LC-MS/MS analysis
# Details: Caco-2
row,SMILES,Papp A→B
1,CCCC[C@](C)(CO)Nc1nc(N)nc2cccnc12,29 ×10⁻⁶ cm/s
2,CCCC[C@](C)(CO)Nc1nc(N)nc2cc(C)cnc12,31 ×10⁻⁶ cm/s
3,CCCC[C@@](C)(CO)Nc1nc(N)nc2cccnc12,32 ×10⁻⁶ cm/s

# Target: T1, Toll-like receptor 8 (Homo sapiens, UniProt Q9NR97)
# T1 sequence (Q9NR97 whole entry): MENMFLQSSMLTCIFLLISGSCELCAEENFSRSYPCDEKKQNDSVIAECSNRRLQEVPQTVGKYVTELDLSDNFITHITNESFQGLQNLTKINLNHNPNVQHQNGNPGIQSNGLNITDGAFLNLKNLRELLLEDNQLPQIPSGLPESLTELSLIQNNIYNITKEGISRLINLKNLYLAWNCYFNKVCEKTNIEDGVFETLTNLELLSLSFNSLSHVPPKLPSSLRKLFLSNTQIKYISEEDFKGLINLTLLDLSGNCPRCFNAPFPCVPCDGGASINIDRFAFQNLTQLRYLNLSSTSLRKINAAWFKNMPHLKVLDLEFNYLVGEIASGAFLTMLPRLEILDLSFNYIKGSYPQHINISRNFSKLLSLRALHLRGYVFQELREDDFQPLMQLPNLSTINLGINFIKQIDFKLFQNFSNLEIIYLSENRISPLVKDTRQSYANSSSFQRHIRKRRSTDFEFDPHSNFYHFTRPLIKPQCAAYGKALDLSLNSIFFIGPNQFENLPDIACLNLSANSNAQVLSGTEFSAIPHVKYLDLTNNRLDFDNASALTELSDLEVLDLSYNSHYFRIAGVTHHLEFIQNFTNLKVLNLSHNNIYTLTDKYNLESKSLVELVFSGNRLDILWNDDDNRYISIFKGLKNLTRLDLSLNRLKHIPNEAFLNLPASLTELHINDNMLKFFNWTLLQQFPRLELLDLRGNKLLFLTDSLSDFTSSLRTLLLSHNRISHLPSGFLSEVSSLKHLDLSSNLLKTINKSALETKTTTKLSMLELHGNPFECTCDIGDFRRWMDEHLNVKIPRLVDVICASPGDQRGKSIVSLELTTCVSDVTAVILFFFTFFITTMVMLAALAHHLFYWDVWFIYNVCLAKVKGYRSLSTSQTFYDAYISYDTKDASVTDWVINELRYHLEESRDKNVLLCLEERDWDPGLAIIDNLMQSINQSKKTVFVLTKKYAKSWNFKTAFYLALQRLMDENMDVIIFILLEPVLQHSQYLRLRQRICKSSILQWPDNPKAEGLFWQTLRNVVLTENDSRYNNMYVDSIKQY
# Test: Agonist activity at TLR8 in human cryopreserved PBMC assessed as induction of IL-12p40 production measured after 24 hrs
# Details: not given
row,SMILES,EC50
1,CCCC(C)Nc1nc(N)nc2cccnc12 (configuration not stated),3.1 µM
2,CCCC[C@H](CCO)Nc1nc(N)nc2cccnc12,4.3 µM
3,CCCCC[C@](C)(CO)Nc1nc(N)nc2cccnc12,0.58 µM
4,CCC[C@H](CO)Nc1nc(N)nc2cccnc12,19 µM
5,CCCC[C@](C)(CO[C@@H]1O[C@H](C(=O)O)[C@@H](O)[C@H](O)[C@H]1O)Nc1nc(N)nc2cc(F)cnc12,> 50 µM
6,CCCC[C@H](CO)Nc1cc(N)nc2ccccc12,> 50 µM
7,CCCC[C@](C)(CO)Nc1nc(N)nc2cccnc12,0.17 µM
8,CCC[C@](C)(CO)Nc1nc(N)nc2cccnc12,2.4 µM
9,CCCC[C@@H](Nc1nc(N)nc2cccnc12)C(=O)O,> 50 µM
10,CCCC[C@H](CO)Nc1nc(N)nc2cccnc12,0.79 µM
11,CCCC[C@@H](Nc1nc(N)nc2cccnc12)C(N)=O,36 µM
12,CCCC[C@@H](CO)Nc1nc(N)nc2cccnc12,0.42 µM
13,CCCC[C@](C)(CO)Nc1nc(N)nc2cc(C)cnc12,0.16 µM
14,CCC[C@@H](CO)Nc1nc(N)nc2cccnc12,0.43 µM
15,CCCC[C@@](C)(CO)Nc1nc(N)nc2cccnc12,2.4 µM

# Species: Homo sapiens
# Test: Selectivity ratio of EC50 for TLR7 in human cryopreserved PBMC assessed as induction of IFNalpha production to EC50 for TLR8 in human cryopreserved PBMC assessed as induction of IL-12p40 production
# Details: not given
# In short: (§1)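 Cryopreserved healthy-donor human PBMC, recovered 2 h at 37°C/5% CO2, then 100k cells/well in RPMI/10% FBS exposed 24 h at 37°C to a 10-point half-log dilution series (0.5% final DMSO). Supernatant IFNα-2a quantified by MSD electrochemiluminescence immunoassay. Normalized to 10 µM GS-9620 positive and DMSO negative controls; EC50 from 4-parameter logistic fit. For the ratio, divided by the IL-12p40 EC50 from the same PBMC screen.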
row,SMILES,Ratio EC50
1,CCCC[C@](C)(CO)Nc1nc(N)nc2cccnc12,> 80
2,CCCC[C@](C)(CO)Nc1nc(N)nc2cc(C)cnc12,> 185

# Target: T2, Toll-like receptor 7 (Homo sapiens, UniProt Q9NYK1)
# T2 sequence (Q9NYK1 whole entry): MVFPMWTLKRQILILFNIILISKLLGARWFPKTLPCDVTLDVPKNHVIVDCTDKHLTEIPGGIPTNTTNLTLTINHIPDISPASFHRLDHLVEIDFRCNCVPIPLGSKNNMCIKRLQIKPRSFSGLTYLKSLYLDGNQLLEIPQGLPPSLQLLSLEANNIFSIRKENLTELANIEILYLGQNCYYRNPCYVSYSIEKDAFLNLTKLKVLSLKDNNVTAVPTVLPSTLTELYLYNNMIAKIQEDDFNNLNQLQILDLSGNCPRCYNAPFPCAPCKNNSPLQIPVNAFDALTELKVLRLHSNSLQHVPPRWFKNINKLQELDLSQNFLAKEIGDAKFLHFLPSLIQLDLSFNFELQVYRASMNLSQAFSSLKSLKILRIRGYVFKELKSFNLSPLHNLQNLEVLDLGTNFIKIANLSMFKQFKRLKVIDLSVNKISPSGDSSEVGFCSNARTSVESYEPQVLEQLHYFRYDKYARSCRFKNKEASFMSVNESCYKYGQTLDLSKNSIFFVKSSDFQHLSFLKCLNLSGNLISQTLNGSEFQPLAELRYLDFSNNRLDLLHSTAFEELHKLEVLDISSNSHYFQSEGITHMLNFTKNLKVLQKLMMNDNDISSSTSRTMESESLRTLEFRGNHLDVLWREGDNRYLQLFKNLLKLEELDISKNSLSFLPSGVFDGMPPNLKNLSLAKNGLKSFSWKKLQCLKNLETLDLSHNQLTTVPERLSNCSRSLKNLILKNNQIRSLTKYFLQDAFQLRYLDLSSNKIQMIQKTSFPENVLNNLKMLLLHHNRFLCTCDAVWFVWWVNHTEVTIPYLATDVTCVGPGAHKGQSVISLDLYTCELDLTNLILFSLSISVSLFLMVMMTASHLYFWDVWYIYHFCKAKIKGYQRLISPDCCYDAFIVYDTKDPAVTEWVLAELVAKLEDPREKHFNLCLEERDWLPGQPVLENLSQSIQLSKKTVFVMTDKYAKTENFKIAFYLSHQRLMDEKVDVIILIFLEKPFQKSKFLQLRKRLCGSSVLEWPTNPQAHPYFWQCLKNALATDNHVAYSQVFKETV
# Test: Agonist activity at TLR7 in human cryopreserved PBMC assessed as induction of IFNalpha production measured after 24 hrs
# Details: not given
# In short: as §1, with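 “immunoassay.” for “immunoassay. Normalized to 10 µM GS-9620 positive and DMSO negative controls; EC50 from 4-parameter logistic fit.”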
row,SMILES,EC50
1,CCCC(C)Nc1nc(N)nc2cccnc12 (configuration not stated),5.1 µM
2,CCCC[C@H](CCO)Nc1nc(N)nc2cccnc12,> 50 µM
3,CCCCC[C@](C)(CO)Nc1nc(N)nc2cccnc12,20 µM
4,CCC[C@H](CO)Nc1nc(N)nc2cccnc12,> 50 µM
5,CCCC[C@](C)(CO[C@@H]1O[C@H](C(=O)O)[C@@H](O)[C@H](O)[C@H]1O)Nc1nc(N)nc2cc(F)cnc12,> 50 µM
6,CCCC[C@H](CO)Nc1cc(N)nc2ccccc12,> 50 µM
7,CCCC[C@](C)(CO)Nc1nc(N)nc2cccnc12,15 µM
8,CCC[C@](C)(CO)Nc1nc(N)nc2cccnc12,> 50 µM
9,CCCC[C@@H](Nc1nc(N)nc2cccnc12)C(=O)O,> 50 µM
10,CCCC[C@H](CO)Nc1nc(N)nc2cccnc12,> 50 µM
11,CCCC[C@@H](Nc1nc(N)nc2cccnc12)C(N)=O,> 50 µM
12,CCCC[C@@H](CO)Nc1nc(N)nc2cccnc12,0.91 µM
13,CCCC[C@](C)(CO)Nc1nc(N)nc2cc(C)cnc12,> 50 µM
14,CCC[C@@H](CO)Nc1nc(N)nc2cccnc12,2 µM
15,CCCC[C@@](C)(CO)Nc1nc(N)nc2cccnc12,7.9 µM

# Test system: not listed separately
# Test: Clearance in human hepatic microsomes at 2 uM measured up to 60 mins in presence of NADPH generating system by LC-MS/MS analysis
# Type: ADME, Microsome
# Details: liver microsomes
row,SMILES,CLhep predicted at 2 µM
1,CCCC[C@](C)(CO)Nc1nc(N)nc2cccnc12,13.3 mL/min/kg
2,CCCC[C@](C)(CO)Nc1nc(N)nc2cc(C)cnc12,8.33 mL/min/kg
3,CCCC[C@@](C)(CO)Nc1nc(N)nc2cccnc12,13.3 mL/min/kg

# Test system: not listed separately
# Test: Selectivity index, ratio of CC50 for human MT4 cells to EC50 for TLR8 in human cryopreserved PBMC assessed as induction of IL-12p40 production
# Details: not given
row,SMILES,Ratio CC50/EC50
1,CCCCC[C@](C)(CO)Nc1nc(N)nc2cccnc12,29
2,CCCC[C@](C)(CO)Nc1nc(N)nc2cccnc12,182
3,CCC[C@](C)(CO)Nc1nc(N)nc2cccnc12,>21
4,CCCC[C@H](CO)Nc1nc(N)nc2cccnc12,10
5,CCCC[C@](C)(CO)Nc1nc(N)nc2cc(C)cnc12,144
6,CCCC[C@@](C)(CO)Nc1nc(N)nc2cccnc12,11

# Test system: not listed separately
# Test: Clearance in dog hepatic microsomes at 2 uM measured up to 60 mins in presence of NADPH generating system by LC-MS/MS analysis
# Type: ADME, Canis lupus familiaris, Microsome
# Details: liver microsomes
row,SMILES,CLhep predicted at 2 µM
1,CCCC[C@](C)(CO)Nc1nc(N)nc2cccnc12,23.3 mL/min/kg
2,CCCC[C@](C)(CO)Nc1nc(N)nc2cc(C)cnc12,18.3 mL/min/kg
3,CCCC[C@@](C)(CO)Nc1nc(N)nc2cccnc12,25 mL/min/kg

# Test system: not listed separately
# Test: Dissociation constant, pKa of the compound
# Type: physicochemical
# Details: not given
row,SMILES,pKa
1,CCCC[C@H](CO)Nc1nc(N)nc2cccnc12,6.8
2,CCCC[C@](C)(CO)Nc1nc(N)nc2cc(C)cnc12,7.1

# Test system: not listed separately
# Test: Clearance in rat hepatic microsomes at 2 uM measured up to 60 mins in presence of NADPH generating system by LC-MS/MS analysis
# Type: ADME, Microsome
# Details: liver microsomes
row,SMILES,CLhep predicted at 2 µM
1,CCCC[C@](C)(CO)Nc1nc(N)nc2cccnc12,58.3 mL/min/kg
2,CCCC[C@](C)(CO)Nc1nc(N)nc2cc(C)cnc12,63.3 mL/min/kg
3,CCCC[C@@](C)(CO)Nc1nc(N)nc2cccnc12,58.3 mL/min/kg

# Test system: not listed separately
# Test: Drug metabolism in human hepatocytes assessed as core oxidation
# Type: ADME, cell-based, Hepatocyte
# Details: not given
row,SMILES,Drug metabolism
1,CCCC[C@](C)(CO)Nc1nc(N)nc2cccnc12,Metabolite_Detected
2,CCCC[C@@](C)(CO)Nc1nc(N)nc2cccnc12,Metabolite_Detected

# Test system: not listed separately
# Test: Cytotoxicity against human MT4 cells assessed as reduction in cell viability measured after 4 to 5 days by celltiter-glo assay
# Type: cell-based
# Details: time 4-5 day
row,SMILES,CC50
1,CCCCC[C@](C)(CO)Nc1nc(N)nc2cccnc12,17 µM
2,CCCC[C@](C)(CO[C@@H]1O[C@H](C(=O)O)[C@@H](O)[C@H](O)[C@H]1O)Nc1nc(N)nc2cc(F)cnc12,> 50 µM
3,CCCC[C@](C)(CO)Nc1nc(N)nc2cccnc12,31 µM
4,CCC[C@](C)(CO)Nc1nc(N)nc2cccnc12,> 50 µM
5,CCCC[C@H](CO)Nc1nc(N)nc2cccnc12,7.8 µM
6,CCCC[C@](C)(CO)Nc1nc(N)nc2cc(C)cnc12,23 µM
7,CCCC[C@@](C)(CO)Nc1nc(N)nc2cccnc12,26 µM

# Test system: not listed separately
# Test: Clearance in cynomolgus monkey hepatic microsomes at 2 uM measured up to 60 mins in presence of NADPH generating system by LC-MS/MS analysis
# Type: ADME, Macaca fascicularis, Microsome
# Details: liver microsomes
row,SMILES,CLhep predicted at 2 µM
1,CCCC[C@](C)(CO)Nc1nc(N)nc2cccnc12,21.7 mL/min/kg
2,CCCC[C@](C)(CO)Nc1nc(N)nc2cc(C)cnc12,25 mL/min/kg
3,CCCC[C@@](C)(CO)Nc1nc(N)nc2cccnc12,23.3 mL/min/kg
